Results reported in ChEMBL document CHEMBL1123105, “New bidentates as full inhibitors of enkephalin-degrading enzymes: synthesis and analgesic properties” (J Med Chem, 1985).

Target: not listed separately
Test: Inhibitory activity against rat brain Dipeptidyl aminopeptidase using 10 nM of [3H]Leu-enkephalin as substrate
Outline: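 Membrane-bound dipeptidylaminopeptidase purified from rat brain and aminopeptidase M purified from rabbit kidney were each preincubated 15 min at 25 °C with or without increasing inhibitor concentrations in 50 mM Tris-HCl, pH 7.4. […] The reaction was stopped with HCl after 30 min, and tritiated metabolites were separated on polystyrene beads. IC50 came from log probit analysis of five inhibitor concentrations; mean ± SEM.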

SMILES | IC50
O=C(O)CNC(=O)C(Cc1ccccc1)C(=O)NO (stereo unspecified) | 3500 nM
O=CN(O)C(Cc1ccccc1)C(=O)NCC(=O)O (stereo unspecified) | 232000 nM
O=CN(O)CC(Cc1ccccc1)C(=O)NCC(=O)O (stereo unspecified) | 305 nM
CC(NC(=O)C(CC(=O)NO)Cc1ccccc1)C(=O)O (stereo unspecified) | 2.1 nM
O=C(O)CNC(=O)C(CC(=O)NO)Cc1ccccc1 (stereo unspecified) | 21 nM

Target: T1, Neprilysin (Rattus norvegicus, UniProt P07861)
T1 sequence (P07861 whole entry): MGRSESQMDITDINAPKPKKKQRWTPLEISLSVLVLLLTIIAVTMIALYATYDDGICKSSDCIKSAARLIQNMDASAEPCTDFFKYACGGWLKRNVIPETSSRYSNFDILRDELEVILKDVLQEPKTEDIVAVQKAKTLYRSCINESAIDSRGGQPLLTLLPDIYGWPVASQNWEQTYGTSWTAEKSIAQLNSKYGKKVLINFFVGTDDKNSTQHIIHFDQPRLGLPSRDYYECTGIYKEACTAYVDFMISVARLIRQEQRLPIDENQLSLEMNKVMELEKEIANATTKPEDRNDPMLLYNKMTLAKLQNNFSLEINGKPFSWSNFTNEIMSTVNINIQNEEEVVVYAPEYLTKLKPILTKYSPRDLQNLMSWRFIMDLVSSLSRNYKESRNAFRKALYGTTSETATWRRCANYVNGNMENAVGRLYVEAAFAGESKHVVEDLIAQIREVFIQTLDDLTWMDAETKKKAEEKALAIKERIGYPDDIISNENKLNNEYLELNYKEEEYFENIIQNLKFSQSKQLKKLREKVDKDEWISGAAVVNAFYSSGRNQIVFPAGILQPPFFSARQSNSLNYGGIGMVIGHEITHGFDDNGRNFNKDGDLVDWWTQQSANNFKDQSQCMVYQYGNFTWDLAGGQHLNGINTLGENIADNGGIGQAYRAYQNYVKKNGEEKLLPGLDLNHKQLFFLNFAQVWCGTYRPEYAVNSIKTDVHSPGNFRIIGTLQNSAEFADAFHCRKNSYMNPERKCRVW
Test: In vitro inhibition of enkephalinase purified from […].
Outline: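 Enkephalinase purified from kidney (0.9 ± 0.2 pmol/100 µL final) was preincubated 15 min at 25 °C with or without increasing inhibitor concentrations in 50 mM Tris-HCl, pH 7.4. Tritiated metabolites were separated on polystyrene beads. IC50 came from log probit analysis of five inhibitor concentrations; mean ± SEM of five independent experiments.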

SMILES | IC50
COC(=O)CNC(=O)C(Cc1ccccc1)C(=O)NO (stereo unspecified) | 1 nM
O=CN(O)C(Cc1ccccc1)C(=O)NCC(=O)O (stereo unspecified) | 1500 nM
CC(C)CCNC(=O)CNC(=O)C(Cc1ccccc1)CN(O)C=O (stereo unspecified) | 800 nM
CC(C)CCNC(=O)CNC(=O)C(CC(=O)NO)Cc1ccccc1 (stereo unspecified) | 600 nM
CC(C)CCNC(=O)CNC(=O)C(Cc1ccccc1)C(=O)NO (stereo unspecified) | 850 nM
O=CN(O)CC(Cc1ccccc1)C(=O)NCC(=O)NCc1ccccc1 (stereo unspecified) | 1200 nM
O=CN(O)CC(Cc1ccccc1)C(=O)NCC(=O)O (stereo unspecified) | 10 nM
CC(C)CCNC(=O)CNC(=O)C(Cc1ccccc1)N(O)C=O (stereo unspecified) | 30 nM
O=C(CNC(=O)C(Cc1ccccc1)C(=O)NO)NCc1ccccc1 (stereo unspecified) | 750 nM
O=C(O)CNC(=O)C(Cc1ccccc1)C(=O)O (stereo unspecified) | 700 nM
O=C(O)CNC(=O)C(CC(=O)O)Cc1ccccc1 (stereo unspecified) | 800 nM
CC(NC(=O)C(CC(=O)NO)Cc1ccccc1)C(=O)O (stereo unspecified) | 2 nM
O=C(O)CNC(=O)C(CNO)Cc1ccccc1 (stereo unspecified) | > 1 nM
COC(=O)CNC(=O)C(Cc1ccccc1)CN(O)C=O (stereo unspecified) | 350 nM

Target: T1, Neprilysin
Test: 50% inhibitory activity against enkephalinase purified from rabbit kidney with [3H]D-Ala2-Leu-enkephalin (20 nM) as substrate.

SMILES | IC50
C[C@H](NC(=O)[C@@H](CC(=O)NO)Cc1ccccc1)C(=O)O (racemic) [KELATORPHAN] | 1.7 nM
C[C@H](NC(=O)[C@H](CC(=O)NO)Cc1ccccc1)C(=O)O | 1.8 nM
